Experimental data of several laboratories.
Inositol-tetrakisphosphate 1-kinase: Inositol-tetrakisphosphate 1-kinase (Homo sapiens, UniProt Q13572)
PIK3CG: Phosphatidylinositol 4,5-bisphosphate 3-kinase catalytic subunit gamma isoform (PIK3CG, Homo sapiens, UniProt P48736)
CHRM3: Muscarinic acetylcholine receptor M3 (CHRM3, Homo sapiens, UniProt P20309)
PTGS2: Prostaglandin G/H synthase 2 (PTGS2, Homo sapiens, UniProt P35354)

Nc1ncnc2c1ncn2[C@@H]1O[C@H](CO)C[C@H]1O — IC50 (Inositol-tetrakisphosphate 1-kinase; enzyme activity, inhibitor, ADP detection): 2.4 µM
CN(C)C(=O)c1cc2cnc(Nc3cncc(-c4cccc5c(=O)cc(N6CCOCC6)oc45)c3)nc2n1C1CCCC1 — IC50 (PIK3CG; enzyme activity, inhibitor, radiometric): 6.11 µM
O=C(CCNC(=O)CNC(=O)CC(c1ccccc1)(c1ccccc1)c1ccccc1)NC[C@@H]1CCCN(Cc2cccnc2F)C1 — IC50 (CHRM3; ligand displacement, radioligand; cell membranes): 3.8 µM
CC(C)NC(=O)COc1cccc(-c2nc(Nc3ccc4[nH]ncc4c3)c3ccccc3n2)c1 — IC50 (UDP-glucuronosyltransferase 1A1 (UGT1A1, Homo sapiens, UniProt P22309); enzyme activity, inhibitor): 0.0609 µM
NS(=O)(=O)c1ccc(-n2nc(-c3nnc(CCl)o3)cc2-c2ccccc2)cc1 — IC50 (PTGS2; enzyme activity, inhibitor): 2.64 µM
CN(C)C(=O)c1cc2cnc(Nc3ccc(-c4cccc5c(=O)cc(N6CCOCC6)oc45)c(F)c3)nc2n1C1CCCC1 — IC50 (PIK3CG; enzyme activity, inhibitor, radiometric): > 10 µM
Nc1ncnc2c1ncn2C1CCCC1 — IC50 (Inositol-tetrakisphosphate 1-kinase; enzyme activity, inhibitor, ADP detection): 0.078 µM
CN(C)C(=O)c1cc2cnc(Nc3ccc(-c4cccc5c(=O)cc(N6CCNCC6)oc45)cc3)nc2n1C1CCCC1 — IC50 (PIK3CG; enzyme activity, inhibitor, radiometric): > 10 µM
Cc1cccc(N=C2C(=O)N(Cc3cccc(Cl)c3)c3ccccc32)c1 — IC50 (PIK3CG; enzyme activity, inhibitor, ADP detection): 0.00096 µM
CC(C)N(CCC(=O)c1ccc2ccccc2c1)Cc1ccccc1 — IC50 (Retinal dehydrogenase 2 (ALDH1A2, Homo sapiens, UniProt O94788); enzyme activity, inhibitor, fluorescence; 15 min, pH 7.5): < 10 µM
COc1cc(N=C2C(=O)Nc3ccccc32)cc(OC)c1 — IC50 (PIK3CG; enzyme activity, inhibitor, ADP detection): 0.00786 µM
CN(C)C(=O)c1cc2cnc(Nc3ccc(-c4cccc5c(=O)cc(N6CCOCC6)oc45)cn3)nc2n1C1CCCC1 — IC50 (PIK3CG; enzyme activity, inhibitor, radiometric): > 10 µM
C=C(F)C(=O)N1CCN(c2nc(OC[C@@H]3CCCN3C)nc3c2CCN(c2cccc4cccc(Cl)c24)C3)C[C@@H]1CC#N — IC50 (GTPase NRas (NRAS, Homo sapiens, UniProt P01111, C181S/C186S/G12C); enzyme activity, inhibitor): 0.747 µM
COc1ccc(C=NNC(=O)c2cc(-c3ccccc3)n(-c3ccc(S(N)(=O)=O)cc3)n2)cc1OC — IC50 (PTGS2; enzyme activity, inhibitor): 4.61 µM
O=C(CCc1ccc(Cl)cc1)N1C(=O)C(=Nc2ccc(Cl)cc2Br)c2ccccc21 — IC50 (PIK3CG; enzyme activity, inhibitor, ADP detection): 0.00965 µM
NS(=O)(=O)c1ccc(-n2nc(-c3nnc(S)o3)cc2-c2ccccc2)cc1 — IC50 (PTGS2; enzyme activity, inhibitor): 3.73 µM
Cc1cccc(N=C2C(=O)N(Cc3ccc(Br)cc3)c3ccccc32)c1 — IC50 (PIK3CG; enzyme activity, inhibitor, ADP detection): 0.0098 µM
Nc1ncnc2c1cnn2C1CCCCC1 — IC50 (Inositol-tetrakisphosphate 1-kinase; enzyme activity, inhibitor, ADP detection): 0.44 µM
NS(=O)(=O)c1ccc(-n2nc(C(=O)NN=Cc3ccccc3O)cc2-c2ccccc2)cc1 — IC50 (PTGS2; enzyme activity, inhibitor): 1.55 µM
CN(C)C(=O)c1cc2cnc(Nc3ccc4c(=O)cc(N5CCOCC5)oc4c3)nc2n1C1CCCC1 — IC50 (PIK3CG; enzyme activity, inhibitor, radiometric): 0.461 µM
O=C(CCNC(=O)CNC(=O)CC(c1ccccc1)(c1ccccc1)c1ccccc1)NC[C@@H]1CCCN(Cc2ccc(F)nc2)C1 — IC50 (CHRM3; ligand displacement, radioligand; cell membranes): 8.2 µM
Nc1ncnc2c1ncn2C1CCCO1 (centres unmarked) — IC50 (Inositol-tetrakisphosphate 1-kinase; enzyme activity, inhibitor): 1 µM
CCc1ccc(N=C2C(=O)Nc3ccccc32)cc1 — IC50 (PIK3CG; enzyme activity, inhibitor, ADP detection): 0.0934 µM
c1ccc(COc2[nH]cnc3ncnc2-3)cc1 — IC50 (Inositol-tetrakisphosphate 1-kinase; enzyme activity, inhibitor, ADP detection): 2.9 µM
O=C1C(=Nc2ccc(Cl)cc2)c2ccccc2N1Cc1ccc([N+](=O)[O-])cc1 — IC50 (PIK3CG; enzyme activity, inhibitor, ADP detection): 0.0012 µM
Nc1ncnc2c1ncn2[C@@H]1O[C@H](CO)[C@@H](O)[C@@H]1F — IC50 (Inositol-tetrakisphosphate 1-kinase; enzyme activity, inhibitor, ADP detection): 3.7 µM
CN(C)C(=O)c1cc2cnc(Nc3cncc(-c4ccc5c(=O)cc(N6CCOCC6)oc5c4)c3)nc2n1C1CCCC1 — IC50 (PIK3CG; enzyme activity, inhibitor, radiometric): 1.2 µM
O=C1C(=Nc2ccccc2I)c2ccccc2N1Cc1cccc(Cl)c1 — IC50 (PIK3CG; enzyme activity, inhibitor, ADP detection): 0.00407 µM
CN(C)C(=O)c1cc2cnc(Nc3cc(C(=O)O)cc(-c4ccc5c(=O)cc(N6CCOCC6)oc5c4)c3)nc2n1C1CCCC1 — IC50 (PIK3CG; enzyme activity, inhibitor, radiometric): 17.3 µM
NS(=O)(=O)c1ccc(-n2nc(C(=O)NN3C(=O)CCC3=O)cc2-c2ccccc2)cc1 — IC50 (PTGS2; enzyme activity, inhibitor): 3.63 µM
COc1ccc(-c2cc(=O)c3ccc(Nc4ncc5cc(C(=O)N(C)C)n(C6CCCC6)c5n4)cc3o2)cc1 — IC50 (PIK3CG; enzyme activity, inhibitor, radiometric): 6.03 µM
C=CCN1C(=O)C(=Nc2cccc(C)c2)c2ccccc21 — IC50 (PIK3CG; enzyme activity, inhibitor, ADP detection): 0.0243 µM
